The source made the active and inactive calls. No cut-off for these calls is given here.
Experiments:
[1] = tested on: NRK; assay: Golgi-disturbing activity in golgi apparatus of rat NRK cells assessed as reversible golgi fragmentation after 60 mins by Hoechst 3342 staining-based immunofluorescence microscopy; format: functional, cell-based
How it was run: (§1)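 After 1 h compound exposure (30 µM, 37 °C), NRK cells were either fixed directly or washed four times with PBS and kept in fresh complete medium at 37 °C (90 min per methods) before mannosidase II/Hoechst immunofluorescence to judge recovery of Golgi structure.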

[2] = tested on: NRK; assay: Golgi-disturbing activity in golgi apparatus of rat NRK cells assessed as partial golgi vesiculation after 60 mins by Hoechst 3342 staining-based immunofluorescence microscopy; format: functional, cell-based
How it was run: (§2)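 NRK cells grown in alpha MEM with 10% FCS, 2 mM glutamine and 25 mM Hepes pH 7.4 on coated coverslips. Compound at 30 µM working concentration (DMSO vehicle control) for 60 min at 37 °C. Cells then immunostained for mannosidase II with Alexa 594 secondary and Hoechst for nuclei, and scored by fluorescence microscopy at 60×.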

[3] = tested on: NRK; assay: Golgi-disturbing activity in golgi apparatus of rat NRK cells assessed as microtubule depolymerization-associated golgi fragmentation at 30 uM after 60 mins by Hoechst 3342 staining-based immunofluorescence microscopy; format: functional, cell-based; how it was run: as §2
[4] = tested on: NRK; assay: Golgi-disturbing activity in golgi apparatus of rat NRK cells assessed as golgi fragmentation measured after 60 mins following drug washout by Hoechst 3342 staining-based immunofluorescence microscopy; format: functional, cell-based
[5] = tested on: NRK; assay: Golgi-disturbing activity in golgi apparatus of rat NRK cells assessed as golgi vesiculation after 60 mins by Hoechst 3342 staining-based immunofluorescence microscopy; format: functional, cell-based; how it was run: as §2
[6] = Drug localization in golgi apparatus of rat NRK cells after 10 mins by immunofluorescence microscopy; format: ADME, cell-based
How it was run: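 Live NRK cells incubated with fluorescent probe for 10 min and imaged for Golgi-like perinuclear staining. For colocalization, cells were mildly fixed (2% formaldehyde, 90 s), immunostained for mannosidase II, then given probe at 25 μM for 30 min before mounting. Coumarin read at excitation 370 nm, emission 460 nm.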

[7] = tested on: NRK; assay: Golgi-disturbing activity in golgi apparatus of rat NRK cells assessed as reversible golgi vesiculation after 60 mins by Hoechst 3342 staining-based immunofluorescence microscopy; format: functional, cell-based; how it was run: as §1
[8] = tested on: NRK; assay: Golgi-disturbing activity in golgi apparatus of rat NRK cells assessed as transport of GFP-fused VSV G protein from fragmented golgi to plasma membrane after 60 mins by protein transport assay; format: functional, cell-based
How it was run: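 After transfection with tsO45 VSV-G-GFP, NRK cells were held at 40 °C for 20 h, then at 20 °C for 2 h with cycloheximide to hold VSV-G in the Golgi. Cells were then incubated with compound (30 µM working) or DMSO and shifted to 32 °C for 1 h. Arrival at the plasma membrane was imaged by fluorescence microscopy.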

[9] = tested on: NRK; assay: Golgi-disturbing activity in golgi apparatus of rat NRK cells assessed as microtubule depolymerization-associated golgi fragmentation after 60 mins by Hoechst 3342 staining-based immunofluorescence microscopy
[10] = tested on: NRK; assay: Golgi-disturbing activity in golgi apparatus of rat NRK cells assessed as enhancement of nocodazole-induced golgi fragmentation after 60 mins by Hoechst 3342 staining-based immunofluorescence microscopy; format: functional, cell-based
How it was run: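 NRK cells were pretreated with nocodazole (30 µM) for 60 min, then given compound for a further 60 min. Golgi was visualized by mannosidase II immunofluorescence with Hoechst nuclear stain.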

[11] = tested on: NRK; assay: Golgi-disturbing activity in golgi apparatus of rat NRK cells assessed as golgi fragmentation after 60 mins by Hoechst 3342 staining-based immunofluorescence microscopy in presence of PKD inhibitor H89; format: functional, cell-based
How it was run: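 NRK cells were pretreated with H-89 (20 µM) for 30 min, then incubated with compound for 1 h at 37 °C. Golgi was read by mannosidase II immunofluorescence with Hoechst counterstain.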

[12] = tested on: NRK; assay: Golgi-disturbing activity in golgi apparatus of rat NRK cells assessed as transport of GFP-fused VSV G protein from endoplasmic reticulum to golgi after 60 mins by protein transport assay; format: functional, cell-based
How it was run: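 NRK cells were transfected with tsO45 VSV-G-GFP using FuGene 6 and held at 40 °C for 20 h to arrest VSV-G in the ER. They were treated with compound (30 µM working) or DMSO for 1 h, then moved to 20 °C for 2 h with cycloheximide. VSV-G entry into the Golgi was judged by fluorescence microscopy against the Golgi marker.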

[13] = tested on: NRK; assay: Golgi-disturbing activity in golgi apparatus of rat NRK cells assessed as fusion of golgi membrane fusion with endoplasmic reticulum at 7 uM after 60 mins by Hoechst 3342 staining-based immunofluorescence microscopy; format: functional, cell-based
How it was run: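 Agent applied for 60 min at 37 °C, with a DMSO control. Golgi read by immunofluorescence: rabbit mannosidase II primary, Alexa Fluor 594 secondary, Hoechst DNA stain, 60× fluorescence microscopy.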

[14] = tested on: NRK; assay: Golgi-disturbing activity in golgi apparatus of rat NRK cells assessed as golgi fragmentation after 60 mins by Hoechst 3342 staining-based immunofluorescence microscopy; format: functional; how it was run: as §2
[15] = tested on: NRK; assay: Golgi-disturbing activity in golgi apparatus of rat NRK cells assessed as complete golgi vesiculation without fusion with endoplasmic reticulum at 30 uM after 60 mins by Hoechst 3342 staining-based immunofluorescence microscopy; format: functional, cell-based; how it was run: as §2
[16] = tested on: NRK; assay: Golgi-disturbing activity in golgi apparatus of rat NRK cells assessed as irreversible golgi fragmentation after 60 mins by Hoechst 3342 staining-based immunofluorescence microscopy; format: functional, cell-based; how it was run: as §1

SMILES: C=C([C@H]1[C@H]2CC(=O)O[C@H]2O[C@@H]1CO)[C@H]1CC[C@H]2C(C)(C)CCC[C@]12C
- Activity [1]: Active
- Activity [2]: Active

SMILES: COC(=O)Nc1nc2cc(C(=O)c3cccs3)ccc2[nH]1
- Activity [3]: Active

SMILES: CC1(C)CCC[C@]2(C)[C@@H](OC(=O)c3ccc(OCC4CC4)cc3OCC3CC3)CC[C@@H]12
- Activity [4]: Active
- Activity [5]: Active

SMILES: CN(C)c1ccc2c(CC(=O)NCC#Cc3cc(C(=O)O[C@H]4CC[C@H]5C(C)(C)CCC[C@]45C)c(OCC4CC4)cc3OCC3CC3)cc(=O)oc2c1
- Activity [5]: Active
- Drug uptake [6]: Active
- Activity [7]: Active

SMILES: CC(=O)[C@H]1O[C@@H]2OC(=O)C[C@@H]2[C@H]1OCc1ccccc1
- Activity [4]: inactive
- Activity [1]: inactive
- Activity [2]: inactive

SMILES: COc1ccc(C(=O)O[C@H]2CC[C@H]3C(C)(C)CCC[C@]23C)c(OC)c1
- Activity [5]: Active
- Activity [1]: Active

SMILES: C=C([C@@H]1[C@@H](OC(C)=O)O[C@@H]2OC(=O)C[C@@H]21)[C@H]1CC[C@H]2C(C)(C)CCC[C@]12C
- Activity [8]: Active
- Activity [9]: Active
- Activity [10]: Active
- Activity [11]: Active
- Activity [12]: inactive

SMILES: C[C@H]1CCC/C=C/[C@@H]2C[C@H](O)C[C@H]2[C@H](O)/C=C/C(=O)O1
- Activity [13]: Active

SMILES: CC(=O)O[C@H]1O[C@@H]2OC(=O)C[C@@H]2[C@H]1OCc1ccccc1
- Activity [4]: inactive
- Activity [1]: inactive
- Activity [2]: inactive

SMILES: C=C([C@H]1[C@H]2CC(=O)O[C@H]2O[C@@H]1C(C)=O)C(C)(C)C
- Activity [4]: inactive
- Activity [1]: inactive
- Activity [2]: inactive

SMILES: C=C([C@H]1[C@H]2CC(=O)O[C@H]2O[C@@H]1C(C)=O)[C@H]1CC[C@H]2C(C)(C)CCC[C@]12C
- Activity [1]: Active
- Activity [2]: Active

SMILES: C=C([C@H]1[C@H]2CC(=O)O[C@H]2O[C@@H]1COC(=O)Cc1cc(=O)oc2cc(N(C)C)ccc12)[C@H]1CC[C@H]2C(C)(C)CCC[C@]12C
- Drug uptake [6]: Active
- Activity [14]: Active

SMILES: C=C([C@@H]1[C@@H](OC(C)=O)O[C@@H]2OC(=O)C[C@@H]21)C(C)(C)C
- Activity [4]: inactive
- Activity [1]: inactive
- Activity [2]: inactive

SMILES: C=C1CCC[C@H]2[C@](C)(CC3=C(O)C(=O)C=C(OC)C3=O)[C@@H](C)CC[C@]12C
- Activity [15]: Active
- Activity [16]: Active
- Activity [14]: Active
- Activity [11]: inactive

Source: ChEMBL document CHEMBL1157652, “Chemical biology studies on norrisolide” (Bioorg Med Chem, 2010)
